Redox H2O2 prof – compounds producing H2O2 with reducing agent – biochemical, NIH compound library profiling, artefact control for MLSCN library redox annotation, primary screen. 200,000 tested, 0.03% active. activation, % at 10 µM. DTT-dependent redox cycling H2O2, phenol red/HRP absorbance; 100% = 100 µM peroxide control, 0% = buffer;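 active = activation of at least 50% relative to the plate's high and low controls in the primary single-dose screen; inactive = activation below 50%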;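 also: compound incubated with DTT at 0.8 mM final as the reducing agent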
ROMK primary – modulators of human ROMK potassium channel; B-score at 10 µM; Tet-inducible ROMK, thallium flux fluorescence; actives lie on both sides; 130,000 tested, 2% active; P48048;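 active = signal ratio slope over the read window, or its plate-corrected B-score, at least 3 SD from the plate mean, either direction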;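 also: B-score of the F/F0 ratio slope over 7 to 12 s after thallium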
Target sequence (P48048 whole entry, looked up): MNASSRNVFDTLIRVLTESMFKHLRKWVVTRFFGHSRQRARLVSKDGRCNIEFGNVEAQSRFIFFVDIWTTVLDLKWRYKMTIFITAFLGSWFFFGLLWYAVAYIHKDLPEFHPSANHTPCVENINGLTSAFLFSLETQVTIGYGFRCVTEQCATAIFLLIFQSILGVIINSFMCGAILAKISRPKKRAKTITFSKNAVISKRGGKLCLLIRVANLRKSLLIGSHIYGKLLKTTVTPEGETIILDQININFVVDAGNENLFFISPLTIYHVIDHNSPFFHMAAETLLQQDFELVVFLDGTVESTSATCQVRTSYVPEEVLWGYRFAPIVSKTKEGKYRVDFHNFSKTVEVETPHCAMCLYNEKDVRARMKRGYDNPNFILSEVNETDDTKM
KCC2 mod – modulators of human KCC2 chloride dependent transport; KCC2 cells, thallium flux FluoZin-2 fluorescence; B-score of Tl+ flux slope (higher = more flux/activation; lower = inhibition) at 10 µM; 190,000 tested, 2.2% active;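 active = thallium flux slope and its plate-corrected score both differing from the plate sample mean at a set confidence after two filtering rounds, in either direction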;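 also: slope of fluorescence scaled to starting intensity during 10 to 20 s after thallium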
Dynein transport – blocks dynein driven cargo transport along microtubules. z-score, hits read low. 220,000 tested, 0.47% active. 3617.4 mouse cells, GR-EGFP nuclear translocation imaging; test concentration mostly 20 µM; stimulated with dexamethasone, 1 µM; active compounds read low. AID 1381;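 active = plate z-score of nuclear minus cytoplasmic receptor signal below a set negative limit, without overly bright fluorescence or cell loss, cut at about -3.5 in these data, passing the limit was not always enough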;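 also: z-score of nuclear minus cytoplasmic ring GR-EGFP intensity difference per well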
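Also added: dexamethasone, 1.0 µM final. Medium: tet-free, stripped-serum medium. Detection: fixed, Hoechst-stained cells imaged at 10x for EGFP. Read-out: nuclear-to-cytoplasmic GR-EGFP distribution per well. Times: induction 48 h, compound 1 h, agonist 30 min.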
Autophagy mod – autophagy modulation, high-content screen | MEF GFP-LC3 puncta imaging; test concentration mostly 10 µM | calls only at 10 µM (by protocol) | 190,000 tested, 0.98% active | AID 463193;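 active = percentage of spot-positive cells more than 3 SD above its plate mean, without a fluorescence outlier flag or 80% toxicity; inconclusive = no clear call, values can overlap the other calls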;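 also: spot-positive cell cutoff set from DMSO-treated cells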
Dynein confirm – dynein cargo transport inhibition, confirmation. shares compounds with Dynein transport. 3617.4 GR-EGFP nuclear translocation imaging, dexamethasone-induced. calls only at 20 µM. 1,000 tested, 69% active;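 active = inhibition of receptor movement into the nucleus at or above a set limit in both runs, with normal cell brightness and cell count; inconclusive = limit reached in only one run, brightness and count normal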;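 also: dexamethasone at 1 µM final in well for 30 min; nuclear minus cytoplasmic GR-EGFP mean intensity difference in channel 2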
The depositor's hits bear a star. Compounds with a hit are over-represented: about 4.1% of the library has one in this group of screens.

What do the screens show for `COc1cc(/C=C2\SC(=Nc3ccccc3)N(Cc3ccco3)C2=O)ccc1OC(C)C(=O)O` (stereo unspecified)?
Redox H2O2 prof: 0; KCC2 mod: -0.84; Dynein transport: 0.46; Autophagy mod: inactive

What do the screens show for `O=C(O)c1cc2c(s1)CCCC2`?
Redox H2O2 prof: 1; KCC2 mod: 0.035; Dynein transport: 0.71; Autophagy mod: inactive

How did CN(C)c1ccc(NC(=O)CC(NCc2ccccn2)C(=O)O)cc1 (stereo unspecified) do in these assays?
Redox H2O2 prof: 0; ROMK primary: 0.14; KCC2 mod: -0.12; Dynein transport: -0.72; Autophagy mod: inactive

How did CN(C)c1ccc(/C=C/C(=O)c2cccc(Br)c2)cc1 do in these assays?
Redox H2O2 prof: -3; Dynein transport: -13; Autophagy mod: active; Dynein confirm: active

How did COc1ccc(CN(CCC(c2ccccc2)c2ccc(OC(C)C)cc2)C(=O)CCl)cc1OC (stereo unspecified) do in these assays?
Redox H2O2 prof: 0; ROMK primary: 0.15; KCC2 mod: -0.064; Dynein transport: -6.9*; Autophagy mod: inactive; Dynein confirm: active

Results for Cc1cc2c(cc1C)NC(CC(=O)NCc1ccccc1)C(=O)N2 (stereo unspecified) ?
Redox H2O2 prof: -1; KCC2 mod: -0.57; Dynein transport: -3.7; Autophagy mod: inactive; Dynein confirm: inactive

What do the screens show for `Cn1c(=O)c2c(nc(CN3CCN(C(=O)c4ccco4)CC3)n2Cc2ccccc2)n(C)c1=O`?
Redox H2O2 prof: 0; ROMK primary: 0.45; KCC2 mod: 1.2; Dynein transport: 1.2; Autophagy mod: inactive

How did CCCc1ccc(/C=C2\C(=O)c3ccccc3C(O)=C2C(=O)OCC)cc1 do in these assays?
Redox H2O2 prof: 2; Dynein transport: -3.5*; Autophagy mod: inactive; Dynein confirm: inconclusive

Results for Cn1c(=O)c(NCCO)c2c3c(cccc31)C(=O)c1ccccc1-2 ?
Redox H2O2 prof: -4; KCC2 mod: inactive; Dynein transport: -6.9*; Autophagy mod: inactive; Dynein confirm: active

How did N#Cc1ccccc1Cn1cc(/C=C/[N+](=O)[O-])c2ccccc21 do in these assays?
Redox H2O2 prof: 0; ROMK primary: -2.3; KCC2 mod: 0.28; Dynein transport: -4.7*; Autophagy mod: inactive; Dynein confirm: active

Results for Cc1cc(C)nc(Sc2ncnc(N)c2[N+](=O)[O-])n1 ?
Redox H2O2 prof: 0; ROMK primary: 0.36; KCC2 mod: -1.2; Dynein transport: -5.4*; Autophagy mod: inactive; Dynein confirm: inconclusive

Results for Cc1ccc2cc(C#N)c(SCC(=O)N3CCCc4ccccc43)nc2c1C ?
Redox H2O2 prof: 3; KCC2 mod: 0.051; Dynein transport: -0.38; Autophagy mod: inactive

What do the screens show for `NNC(=O)c1csc(Cc2c(Cl)sc3ccc(Cl)cc23)n1`?
ROMK primary: -2; KCC2 mod: 0.29; Dynein transport: -0.3

How did O=C(NC(=S)Nc1ccccc1O)c1ccc(-c2ccc(Cl)cc2)o1 do in these assays?
Redox H2O2 prof: -2; Dynein transport: -0.32; Autophagy mod: inactive

Results for CCCC(=O)N1CCN(c2ccc(NC(=O)c3ccc([N+](=O)[O-])o3)cc2Cl)CC1 ?
Redox H2O2 prof: 0; Dynein transport: -4.7*; Autophagy mod: active; Dynein confirm: active

What do the screens show for `N#C/C(=C\c1ccc(N2CCOCC2)o1)c1ccccc1`?
Redox H2O2 prof: -4; KCC2 mod: -0.62; Dynein transport: -0.14; Autophagy mod: inactive

How did CS(=O)c1nc(-c2ccc(Br)cc2)cc(-c2ccccc2)c1C#N (stereo unspecified) do in these assays?
Redox H2O2 prof: -3; KCC2 mod: 0.006; Dynein transport: -4.1*; Autophagy mod: inactive; Dynein confirm: active

What do the screens show for `COC(=O)c1cn(NC(=O)c2cc([N+](=O)[O-])ccc2F)c(=O)c2ccccc12`?
Redox H2O2 prof: -1; ROMK primary: -0.5; KCC2 mod: 0.32; Dynein transport: -3.9*; Autophagy mod: inactive; Dynein confirm: active

How did COc1ccc(-c2csc3ncn(CC(=O)N4CCOCC4)c(=O)c23)cc1 do in these assays?
Redox H2O2 prof: 0; ROMK primary: 0.93; Dynein transport: -0.58; Autophagy mod: inactive

Results for S=C(NCCc1ccc(Cl)cc1)NC1CC1 ?
Redox H2O2 prof: 0; ROMK primary: -0.49; KCC2 mod: 0.036; Dynein transport: 0.99; Autophagy mod: inactive

How did Cc1ccc(NC(=O)c2cc(N3C(=O)C=CC3=O)ccc2N2CCOCC2)cc1 do in these assays?
Redox H2O2 prof: -1; ROMK primary: -1.1; KCC2 mod: 1.6; Dynein transport: -4.9*; Autophagy mod: inactive; Dynein confirm: active

Results for COc1ccc(CCNC(=O)CSc2nnc3ccc(-c4cccnc4)nn23)cc1 ?
Redox H2O2 prof: -1; ROMK primary: -0.71; KCC2 mod: 1.9; Dynein transport: 1.7; Autophagy mod: inactive

Results for CC(C)c1csc(CN2CCC(N3CCC(C(=O)NCC4CCCO4)CC3)CC2)n1 (stereo unspecified) ?
Redox H2O2 prof: -1; ROMK primary: 0.16; KCC2 mod: 0.39; Dynein transport: -0.62; Autophagy mod: inactive

How did CC(C)OP(=O)(c1ccc(N(C)C)cc1)C(O)c1cccnc1 (stereo unspecified) do in these assays?
KCC2 mod: -0.042; Dynein transport: 0.57

How did C/C=C(\CS(=O)(=O)c1ccccc1)S(=O)(=O)c1ccccc1 do in these assays?
Redox H2O2 prof: 0; KCC2 mod: -0.018; Dynein transport: -3.6*; Autophagy mod: inactive; Dynein confirm: inconclusive

What do the screens show for `Cc1ccccc1CS(=O)(=O)c1nnc([C@H](CC(C)C)NC(=O)OC(C)(C)C)o1`?
Redox H2O2 prof: 0; KCC2 mod: -3.2; Dynein transport: -3.7*; Autophagy mod: inactive; Dynein confirm: active

What do the screens show for `O=C(/C=C/c1cn(-c2ccccc2)nc1-c1cccc(Cl)c1)N1CCN(c2ccccn2)CC1`?
Redox H2O2 prof: 1; ROMK primary: 1; KCC2 mod: -1.5; Dynein transport: -0.92; Autophagy mod: inactive

How did O=C1c2ccccc2-c2onc3ccc(NCc4ccco4)c1c23 do in these assays?
Redox H2O2 prof: 2; KCC2 mod: inactive; Dynein transport: -6.6; Autophagy mod: inactive; Dynein confirm: inactive

Results for Cc1ccc(C(=O)O)cc1NC(=S)NC(=O)c1ccc([N+](=O)[O-])c(C)c1 ?
Redox H2O2 prof: 0; ROMK primary: 0.29; KCC2 mod: -0.8; Dynein transport: -0.67; Autophagy mod: inactive

How did Cc1ccc(N2C(=O)/C(=C\c3ccc(C(C)C)cc3)N=C2SC2CCOC2=O)cc1 (stereo unspecified) do in these assays?
Redox H2O2 prof: 0; ROMK primary: 0.097; KCC2 mod: -0.28; Dynein transport: 0.015; Autophagy mod: inactive

From PubChem BioAssay
